≈ marks a conversion by molar mass, not a printed value.
What was measured:
Saccharomyces cerevisiae [1] = test: Antifungal activity against Saccharomyces cerevisiae 1138; type: functional
In short: (§1)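 Agar-well diffusion on mutant yeast lawns (1140 ise1 rad52; 1353 ISE+ rad52 top1; 1138 ise2 rad52). Stationary-phase YEPD cultures resuspended in 0.9% saline to 25% transmission at 600 nm, flooded onto YEPD agar with 0.8% Noble agar overlay, dried. Samples in DMSO-MeOH (1:1) added to 6-7 mm wells; nystatin control at 20 μg/mL; 30 °C, 36–48 h; IC12 (dose giving 12-mm zone) from dose–response curve.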

Candida albicans = test: Antifungal activity against Candida albicans SC5314; type: functional
Saccharomyces cerevisiae [2] = test: Antifungal activity against Saccharomyces cerevisiae 1140; type: functional; in short: as §1
Saccharomyces cerevisiae [3] = test: Antifungal activity against Saccharomyces cerevisiae 1353; type: functional; in short: as §1
Saccharomyces cerevisiae [4] = test: Antifungal activity against Saccharomyces cerevisiae Sc7; type: functional
M109 = test: Cytotoxicity against mouse M109 cells; type: functional, cell-based

Row | SMILES | IC12 (Saccharomyces cerevisiae [1]) [µg/mL] | MIC (Candida albicans) [µg/mL] | IC12 (Saccharomyces cerevisiae [2]) [µg/mL] | IC12 (Saccharomyces cerevisiae [3]) [µg/mL] | MIC (Saccharomyces cerevisiae [4]) [µg/mL] | IC50 (M109) [µg/mL]
1 | C[C@H]1CCC([C@H](C)[C@H]2CC[C@H]3[C@@H]4CC=C5C[C@@H](O)CC[C@]5(C)[C@H]4CC[C@]23C)=NC1 | 0.88 | 12.5 (≈ 31.4 µM) | 1.12 | 0.69 | 6.25 (≈ 15.7 µM) | –
2 | C[C@H](C1=NC[C@](C)(O)CC1)[C@H]1CC[C@H]2[C@@H]3CC=C4C[C@@H](O)CC[C@]4(C)[C@H]3CC[C@]12C | 0.35 | < 3.1 | 2.5 | 4 | 6.25 (≈ 15.1 µM) | 31.2 (≈ 75.4 µM)
3 | C[C@H]1CCC([C@H](C)[C@H]2CC[C@H]3[C@@H]4CC=C5[C@@H](O)[C@@H](O)CC[C@]5(C)[C@H]4CC[C@]23C)=NC1 | 10 | 400 (≈ 967 µM) | 23 | 24 | 200 (≈ 484 µM) | 10.5 (≈ 25.4 µM)
4 | C[C@H]1CCC([C@H](C)[C@H]2CC[C@H]3[C@@H]4CCC5=CC(=O)CC[C@]5(C)[C@H]4CC[C@]23C)=NC1 | 14 | – | 45 | 50 | – | 16.8 (≈ 42.5 µM)
5 | C[C@H]1CCC([C@@H](C)[C@H]2CC[C@H]3[C@@H]4CC=C5[C@@H](O)[C@@H](O)CC[C@]5(C)[C@H]4CC[C@]23C)=NC1 | 12 | 200 (≈ 484 µM) | 10 | > 50 | 100 (≈ 242 µM) | 15.5 (≈ 37.5 µM)
6 | C[C@@H]1[C@H](O)[C@@H](C)/C=C/C=C/C=C/C=C/C=C/C=C/C=C/[C@H](O[C@@H]2O[C@H](C)[C@@H](O)[C@H](N)[C@@H]2O)C[C@@H]2O[C@](O)(C[C@@H](O)C[C@@H](O)[C@H](O)CC[C@@H](O)C[C@@H](O)CC(=O)O[C@H]1C)C[C@H](O)[C@H]2C(=O)O [AMPHOTERICIN B] | 8.1 | 1.6 (≈ 1.73 µM) | 15.6 | 25 | 12.5 (≈ 13.5 µM) | 7.5 (≈ 8.12 µM)
7 | Cc1cnc([C@H](C)[C@H]2CC[C@H]3[C@@H]4CC=C5C[C@@H](O)CC[C@]5(C)[C@H]4CC[C@]23C)c(O)c1 [ECLIPTALBINE] | 0.04 | 20 (≈ 48.8 µM) | 0.7 | 0.4 | 20 (≈ 48.8 µM) | > 20
8 | CC(=O)N1CCN(c2ccc(OCC3COC(Cn4ccnc4)(c4ccc(Cl)cc4Cl)O3)cc2)CC1 (centres undefined) [KETOCONAZOLE] | 2.5 | < 0.8 | 4.8 | 9.4 | 1.6 (≈ 3.01 µM) | 17 (≈ 32 µM)
9 | C[C@H]1CC[C@@H]([C@@H](C)[C@H]2CC[C@H]3[C@@H]4CC=C5C[C@@H](O)CC[C@]5(C)[C@H]4CC[C@]23C)NC1 [VERAMILINE] | 3 | – | 3 | 4 | – | –
10 | C[C@H]1CCC([C@@H](C)[C@H]2CC[C@H]3[C@@H]4CC=C5C[C@@H](O)CC[C@]5(C)[C@H]4CC[C@]23C)=NC1 [VERAZINE] | 0.14 | 25 (≈ 62.9 µM) | 0.25 | 0.14 | 6.25 (≈ 15.7 µM) | 12.5 (≈ 31.4 µM)

From ChEMBL document CHEMBL1150957, “DNA-damaging steroidal alkaloids from Eclipta alba from the suriname rainforest1” (J Nat Prod, 1998)
